From ChEMBL document CHEMBL1154186, “Synthesis, kinase inhibitory potencies, and in vitro antiproliferative evaluation of new Pim kinase inhibitors” (J Med Chem, 2009)

Legend:
[1] = molecular target: Serine/threonine-protein kinase PAK 5 (Homo sapiens) (UniProt Q9P286); experiment: Inhibition of PAK5 assessed as residual enzyme activity at 10 uM relative to untreated control
Summary of the method: (§1)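 Kinases of human origin, except CK1δ, which is rat. Run in 50 mM Tris/HCl pH 7.5, 0.1 mM EGTA, 0.1% 2-mercaptoethanol and 10 mM Mg acetate, with [γ-33P]ATP at 20 µM, 30 min at 21 °C. Acid-stopped and captured on P81 filters. Compound tested at 10 µM; residual % of uninhibited control, duplicate determinations.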

[2] = molecular target: T1, 3-phosphoinositide-dependent protein kinase 1 (Homo sapiens) (UniProt O15530); experiment: Inhibition of PDK1 assessed as residual enzyme activity at 10 uM relative to untreated control; summary of the method: as §1
T1 sequence (whole entry): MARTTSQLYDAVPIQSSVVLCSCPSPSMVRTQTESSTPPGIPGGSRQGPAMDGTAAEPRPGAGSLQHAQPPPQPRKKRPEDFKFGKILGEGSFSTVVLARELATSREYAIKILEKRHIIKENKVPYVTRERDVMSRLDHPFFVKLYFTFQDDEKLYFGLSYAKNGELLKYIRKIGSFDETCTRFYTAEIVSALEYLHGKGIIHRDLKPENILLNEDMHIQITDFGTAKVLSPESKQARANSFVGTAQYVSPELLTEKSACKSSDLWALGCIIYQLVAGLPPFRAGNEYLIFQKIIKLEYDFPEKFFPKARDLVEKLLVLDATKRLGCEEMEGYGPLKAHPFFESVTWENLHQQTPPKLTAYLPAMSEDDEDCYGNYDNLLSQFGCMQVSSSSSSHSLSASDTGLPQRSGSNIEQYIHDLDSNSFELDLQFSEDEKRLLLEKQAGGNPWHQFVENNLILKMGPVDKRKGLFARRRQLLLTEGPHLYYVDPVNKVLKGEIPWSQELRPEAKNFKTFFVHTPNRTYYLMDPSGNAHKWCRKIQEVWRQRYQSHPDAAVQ

Lck (Mus musculus) = experiment: Inhibition of Lck assessed as residual enzyme activity at 10 uM relative to untreated control
[3] = molecular target: Serine/threonine-protein kinase Nek7 (Homo sapiens) (UniProt Q8TDX7); experiment: Inhibition of NEK7 assessed as residual enzyme activity at 10 uM relative to untreated control; summary of the method: as §1
[4] = molecular target: Aurora kinase B (Homo sapiens) (UniProt Q96GD4); experiment: Inhibition of AURORA B assessed as residual enzyme activity at 10 uM relative to untreated control; summary of the method: as §1
[5] = molecular target: Serine/threonine-protein kinase Chk2 (Homo sapiens) (UniProt O96017); experiment: Inhibition of CHK2 assessed as residual enzyme activity at 10 uM relative to untreated control; summary of the method: as §1
[6] = Inhibition of CK1 assessed as residual enzyme activity at 10 uM relative to untreated control
[7] = molecular target: MAP/microtubule affinity-regulating kinase 3 (Homo sapiens) (UniProt P27448); experiment: Inhibition of MARK3 assessed as residual enzyme activity at 10 uM relative to untreated control
Summary of the method: (§2)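 Radiometric filter-binding assay at 21 °C for 30 min. Mix: 50 mM Tris/HCl pH 7.5, 0.1 mM EGTA, 0.1% 2-mercaptoethanol, 10 mM Mg acetate and [γ-33P]ATP (800 cpm/pmol) at 5 µM. Stopped with orthophosphoric acid and spotted on P81. Compound at 10 µM; activity given as % remaining versus no-inhibitor control, duplicates. Kinases human full-length unless noted.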

[8] = molecular target: Serine/threonine-protein kinase PLK1 (Homo sapiens) (UniProt P53350); experiment: Inhibition of PLK1 assessed as residual enzyme activity at 10 uM relative to untreated control
Summary of the method: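 30 min at 21 °C in the presence of 10 µM inhibitor. Incorporation read after P81 filter capture. Reported as % activity remaining relative to control, duplicates.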

[9] = Inhibition of CK2 assessed as residual enzyme activity at 10 uM relative to untreated control; summary of the method: as §2
[10] = molecular target: T2, Mitogen-activated protein kinase 13 (Homo sapiens) (UniProt O15264); experiment: Inhibition of p38delta assessed as residual enzyme activity at 10 uM relative to untreated control
T2 sequence (whole entry): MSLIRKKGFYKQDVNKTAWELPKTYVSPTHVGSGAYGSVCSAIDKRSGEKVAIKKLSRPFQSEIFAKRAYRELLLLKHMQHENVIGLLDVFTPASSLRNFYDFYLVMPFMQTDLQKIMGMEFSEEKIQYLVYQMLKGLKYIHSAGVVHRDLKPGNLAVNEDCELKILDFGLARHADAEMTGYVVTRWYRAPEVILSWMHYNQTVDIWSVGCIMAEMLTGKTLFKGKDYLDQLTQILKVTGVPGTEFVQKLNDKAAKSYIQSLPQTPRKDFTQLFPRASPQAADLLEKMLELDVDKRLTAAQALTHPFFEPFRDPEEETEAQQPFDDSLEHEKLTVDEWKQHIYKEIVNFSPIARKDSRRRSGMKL
Summary of the method: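 p38γ and p38δ MAPK run at 5 µM [γ-33P]ATP, and p38α at 50 µM, each with 10 mM Mg acetate. Buffer 50 mM Tris/HCl pH 7.5, 0.1 mM EGTA, 0.1% 2-mercaptoethanol. 10 µM compound, 30 min at 21 °C. P81 filter capture. Residual activity relative to control, duplicates.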

[11] = molecular target: Cyclin-dependent kinase 2/cyclin A (Homo sapiens) (UniProt P24941+P20248+P78396); experiment: Inhibition of CDK2/Cyclin A assessed as residual enzyme activity at 10 uM relative to untreated control; assay type: protein-complex assay; summary of the method: as §1
RSK1 (Rattus norvegicus) = experiment: Inhibition of RSK1 assessed as residual enzyme activity at 10 uM relative to untreated control
[12] = molecular target: Homeodomain-interacting protein kinase 3 (Homo sapiens) (UniProt Q9H422); experiment: Inhibition of HIPK3 assessed as residual enzyme activity at 10 uM relative to untreated control; summary of the method: as §1
[13] = molecular target: SRSF protein kinase 1 (Homo sapiens) (UniProt Q96SB4); experiment: Inhibition of SRPK1 assessed as residual enzyme activity at 10 uM relative to untreated control
[14] = molecular target: RAC-beta serine/threonine-protein kinase (Homo sapiens) (UniProt P31751); experiment: Inhibition of PKBbeta assessed as residual enzyme activity at 10 uM relative to untreated control
Summary of the method: (§3)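 Assayed with [γ-33P]ATP at 50 µM and 10 mM Mg acetate in 50 mM Tris/HCl pH 7.5, 0.1 mM EGTA, 0.1% 2-mercaptoethanol, 30 min, 21 °C. Phosphoric acid stop, P81 filter capture. ERK2 and Lck are mouse; AMPK is rat. 10 µM compound; % activity remaining relative to control without inhibitor, duplicates.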

[15] = molecular target: Serine/threonine-protein kinase Nek6 (Homo sapiens) (UniProt Q9HC98); experiment: Inhibition of NEK6 assessed as residual enzyme activity at 10 uM relative to untreated control; summary of the method: as §3
Serine/threonine-protein kinase Nek6 (Homo sapiens), sequence (Q9HC98 whole entry): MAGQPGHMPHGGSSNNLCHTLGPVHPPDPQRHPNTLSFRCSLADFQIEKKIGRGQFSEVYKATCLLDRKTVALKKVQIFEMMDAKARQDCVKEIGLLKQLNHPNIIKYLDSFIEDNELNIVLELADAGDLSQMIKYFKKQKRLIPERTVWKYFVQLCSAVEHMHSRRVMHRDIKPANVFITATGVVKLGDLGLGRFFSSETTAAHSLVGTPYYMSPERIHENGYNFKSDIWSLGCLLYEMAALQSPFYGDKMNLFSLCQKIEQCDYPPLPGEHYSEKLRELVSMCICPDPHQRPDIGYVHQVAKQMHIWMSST

Serine/threonine-protein kinase Chk2 (Homo sapiens), sequence (O96017 whole entry): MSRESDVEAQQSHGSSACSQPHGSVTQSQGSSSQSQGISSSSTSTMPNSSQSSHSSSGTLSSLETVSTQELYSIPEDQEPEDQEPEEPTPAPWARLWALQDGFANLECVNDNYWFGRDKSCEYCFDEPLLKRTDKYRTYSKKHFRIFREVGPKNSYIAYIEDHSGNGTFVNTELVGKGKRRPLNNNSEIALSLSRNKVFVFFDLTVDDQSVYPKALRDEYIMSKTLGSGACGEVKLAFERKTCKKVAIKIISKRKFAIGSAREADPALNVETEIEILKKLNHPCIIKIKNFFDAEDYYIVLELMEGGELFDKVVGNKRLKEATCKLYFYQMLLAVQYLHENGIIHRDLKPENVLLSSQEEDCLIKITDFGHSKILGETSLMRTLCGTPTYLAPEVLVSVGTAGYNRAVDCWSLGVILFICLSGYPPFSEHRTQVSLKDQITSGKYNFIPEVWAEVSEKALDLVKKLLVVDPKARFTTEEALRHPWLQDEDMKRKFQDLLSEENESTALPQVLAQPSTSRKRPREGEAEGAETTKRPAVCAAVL
SRSF protein kinase 1 (Homo sapiens), sequence (Q96SB4 whole entry): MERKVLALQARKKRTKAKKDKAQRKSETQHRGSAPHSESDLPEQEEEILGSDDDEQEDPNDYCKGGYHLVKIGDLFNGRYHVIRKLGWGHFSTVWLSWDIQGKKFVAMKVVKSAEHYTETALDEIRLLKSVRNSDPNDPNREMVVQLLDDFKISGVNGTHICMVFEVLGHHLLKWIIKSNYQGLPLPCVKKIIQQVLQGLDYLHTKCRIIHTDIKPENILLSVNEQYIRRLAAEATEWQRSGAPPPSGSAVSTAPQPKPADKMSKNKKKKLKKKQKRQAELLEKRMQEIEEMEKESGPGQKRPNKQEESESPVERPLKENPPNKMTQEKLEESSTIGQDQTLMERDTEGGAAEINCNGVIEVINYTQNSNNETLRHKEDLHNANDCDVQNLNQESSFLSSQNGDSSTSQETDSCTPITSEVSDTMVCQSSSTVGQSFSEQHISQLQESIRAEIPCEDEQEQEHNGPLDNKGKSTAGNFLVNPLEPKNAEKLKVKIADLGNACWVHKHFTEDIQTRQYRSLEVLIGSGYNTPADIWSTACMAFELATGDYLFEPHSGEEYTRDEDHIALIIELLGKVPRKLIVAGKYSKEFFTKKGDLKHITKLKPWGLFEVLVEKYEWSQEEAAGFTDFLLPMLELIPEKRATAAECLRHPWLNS
Serine/threonine-protein kinase PLK1 (Homo sapiens), sequence (P53350 whole entry): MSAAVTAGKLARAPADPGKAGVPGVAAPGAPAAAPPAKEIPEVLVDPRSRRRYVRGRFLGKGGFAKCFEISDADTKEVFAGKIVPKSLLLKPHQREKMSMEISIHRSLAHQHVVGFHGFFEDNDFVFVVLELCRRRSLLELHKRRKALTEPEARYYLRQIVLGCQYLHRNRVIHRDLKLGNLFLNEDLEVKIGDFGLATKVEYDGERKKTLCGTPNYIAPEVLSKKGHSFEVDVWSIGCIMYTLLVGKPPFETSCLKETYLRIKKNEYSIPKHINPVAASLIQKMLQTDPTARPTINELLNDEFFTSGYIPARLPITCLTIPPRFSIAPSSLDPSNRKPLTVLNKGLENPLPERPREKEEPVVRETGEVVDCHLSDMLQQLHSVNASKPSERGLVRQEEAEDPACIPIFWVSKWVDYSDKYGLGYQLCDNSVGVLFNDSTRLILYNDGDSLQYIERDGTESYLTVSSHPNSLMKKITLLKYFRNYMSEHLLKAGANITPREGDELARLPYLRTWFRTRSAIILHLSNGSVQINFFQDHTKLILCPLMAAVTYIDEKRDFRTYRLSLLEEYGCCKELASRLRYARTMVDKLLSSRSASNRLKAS
Homeodomain-interacting protein kinase 3 (Homo sapiens), sequence (Q9H422 whole entry, looked up): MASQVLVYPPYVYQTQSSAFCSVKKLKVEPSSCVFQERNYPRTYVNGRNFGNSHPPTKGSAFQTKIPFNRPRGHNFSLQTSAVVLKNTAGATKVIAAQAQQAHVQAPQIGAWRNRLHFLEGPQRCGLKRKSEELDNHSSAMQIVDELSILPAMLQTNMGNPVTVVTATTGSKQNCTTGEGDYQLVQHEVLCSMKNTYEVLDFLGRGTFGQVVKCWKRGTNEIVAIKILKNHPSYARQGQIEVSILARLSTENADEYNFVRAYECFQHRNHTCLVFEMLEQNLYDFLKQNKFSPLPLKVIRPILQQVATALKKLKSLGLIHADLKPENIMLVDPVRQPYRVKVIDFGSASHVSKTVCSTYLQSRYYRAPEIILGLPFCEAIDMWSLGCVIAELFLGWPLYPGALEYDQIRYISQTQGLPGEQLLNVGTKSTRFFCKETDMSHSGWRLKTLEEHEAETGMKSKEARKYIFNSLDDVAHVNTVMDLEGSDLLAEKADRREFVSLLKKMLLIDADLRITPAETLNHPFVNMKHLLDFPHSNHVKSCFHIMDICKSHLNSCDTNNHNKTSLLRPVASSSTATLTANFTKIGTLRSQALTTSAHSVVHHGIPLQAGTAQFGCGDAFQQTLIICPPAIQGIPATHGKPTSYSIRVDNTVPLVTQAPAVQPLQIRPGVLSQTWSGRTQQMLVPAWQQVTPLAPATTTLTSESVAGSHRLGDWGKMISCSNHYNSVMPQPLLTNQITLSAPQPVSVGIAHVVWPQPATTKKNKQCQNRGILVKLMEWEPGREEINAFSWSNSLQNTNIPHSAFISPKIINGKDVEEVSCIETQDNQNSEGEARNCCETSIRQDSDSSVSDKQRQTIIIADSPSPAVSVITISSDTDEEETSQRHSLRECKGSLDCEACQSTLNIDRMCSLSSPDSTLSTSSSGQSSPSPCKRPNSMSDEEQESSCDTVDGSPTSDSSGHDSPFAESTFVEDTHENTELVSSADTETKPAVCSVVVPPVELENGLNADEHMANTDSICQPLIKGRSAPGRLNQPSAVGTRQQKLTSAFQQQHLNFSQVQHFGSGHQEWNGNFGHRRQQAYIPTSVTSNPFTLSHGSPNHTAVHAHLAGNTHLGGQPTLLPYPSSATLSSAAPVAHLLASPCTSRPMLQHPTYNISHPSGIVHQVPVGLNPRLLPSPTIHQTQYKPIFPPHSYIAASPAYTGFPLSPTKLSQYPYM
Serine/threonine-protein kinase PAK 5 (Homo sapiens), sequence (Q9P286 whole entry, looked up): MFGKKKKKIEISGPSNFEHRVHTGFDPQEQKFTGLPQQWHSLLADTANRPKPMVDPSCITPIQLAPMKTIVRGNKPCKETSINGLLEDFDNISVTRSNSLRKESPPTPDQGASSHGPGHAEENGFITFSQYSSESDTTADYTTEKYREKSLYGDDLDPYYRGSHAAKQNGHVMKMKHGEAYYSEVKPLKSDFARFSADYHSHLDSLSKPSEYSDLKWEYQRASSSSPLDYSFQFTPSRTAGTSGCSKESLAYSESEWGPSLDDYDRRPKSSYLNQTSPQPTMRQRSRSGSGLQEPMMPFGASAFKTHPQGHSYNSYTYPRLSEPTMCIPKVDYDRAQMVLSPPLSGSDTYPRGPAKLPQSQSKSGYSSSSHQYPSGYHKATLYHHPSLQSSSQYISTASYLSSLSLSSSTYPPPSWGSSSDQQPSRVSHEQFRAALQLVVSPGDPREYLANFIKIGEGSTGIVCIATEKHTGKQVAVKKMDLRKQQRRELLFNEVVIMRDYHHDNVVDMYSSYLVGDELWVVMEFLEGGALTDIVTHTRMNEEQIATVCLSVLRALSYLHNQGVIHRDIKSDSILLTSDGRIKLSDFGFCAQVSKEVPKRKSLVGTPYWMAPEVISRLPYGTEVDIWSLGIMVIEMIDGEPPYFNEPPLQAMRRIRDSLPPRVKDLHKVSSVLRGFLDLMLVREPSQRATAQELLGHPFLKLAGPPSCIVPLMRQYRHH
Serine/threonine-protein kinase Nek7 (Homo sapiens), sequence (Q8TDX7 whole entry, looked up): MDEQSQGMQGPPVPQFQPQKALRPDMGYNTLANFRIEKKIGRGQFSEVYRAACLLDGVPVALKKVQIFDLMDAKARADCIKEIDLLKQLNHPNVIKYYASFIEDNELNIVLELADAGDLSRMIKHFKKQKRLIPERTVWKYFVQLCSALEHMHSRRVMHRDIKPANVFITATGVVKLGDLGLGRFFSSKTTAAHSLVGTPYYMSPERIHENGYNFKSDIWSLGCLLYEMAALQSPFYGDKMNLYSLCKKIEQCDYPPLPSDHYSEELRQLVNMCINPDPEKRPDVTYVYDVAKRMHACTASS
RAC-beta serine/threonine-protein kinase (Homo sapiens), sequence (P31751 whole entry): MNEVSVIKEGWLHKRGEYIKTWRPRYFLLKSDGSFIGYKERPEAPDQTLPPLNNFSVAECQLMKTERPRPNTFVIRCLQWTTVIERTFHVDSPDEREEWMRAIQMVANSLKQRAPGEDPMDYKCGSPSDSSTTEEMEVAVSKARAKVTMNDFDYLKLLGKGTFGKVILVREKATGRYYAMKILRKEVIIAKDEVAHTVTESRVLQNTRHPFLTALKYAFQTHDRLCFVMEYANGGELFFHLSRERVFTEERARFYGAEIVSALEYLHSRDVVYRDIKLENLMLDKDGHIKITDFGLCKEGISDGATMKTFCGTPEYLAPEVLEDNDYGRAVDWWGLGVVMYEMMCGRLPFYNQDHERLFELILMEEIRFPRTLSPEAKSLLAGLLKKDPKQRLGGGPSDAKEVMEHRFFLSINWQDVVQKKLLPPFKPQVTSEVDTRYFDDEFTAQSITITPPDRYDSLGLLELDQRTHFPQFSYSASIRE

SMILES: c1ccc2c(c1)[nH]c1c2ccc2cc[nH]c21
- Activity [1]: 82%
- Activity [2]: 86%
- Activity (Lck (Mus musculus)): 88%
- Activity [3]: 96%
- Activity [4]: 67%
- Activity [5]: 58%
- Activity [6]: 107%
- Activity [7]: 116%
- Activity [8]: 111%
- Activity [9]: 91%
- Activity [10]: 78%
- Activity [11]: 97%
- Activity (RSK1 (Rattus norvegicus)): 105%
- Activity [12]: 97%
- Activity [13]: 90%
- Activity [14]: 107%
- Activity [15]: 90%

SMILES: O=Cc1c[nH]c2c1ccc1c3ccccc3[nH]c12
- Activity [1]: 87%
- Activity [3]: 89%
- Activity [4]: 68%
- Activity [7]: 88%
- Activity [8]: 91%
- Activity [9]: 62%
- Activity [11]: 74%
- Activity [12]: 64%
- Activity [13]: 84%
- Activity [14]: 98%
- Activity [15]: 78%

SMILES: O=Cc1c[nH]c2ccc3c4ccccc4[nH]c3c12
- Activity [1]: 96%
- Activity [2]: 85%
- Activity (Lck (Mus musculus)): 114%
- Activity [3]: 95%
- Activity [4]: 92%
- Activity [5]: 89%
- Activity [6]: 113%
- Activity [7]: 105%
- Activity [8]: 106%
- Activity [9]: 98%
- Activity [10]: 83%
- Activity [11]: 109%
- Activity (RSK1 (Rattus norvegicus)): 120%
- Activity [12]: 100%
- Activity [13]: 93%
- Activity [14]: 107%
- Activity [15]: 86%

SMILES: c1ccc2c(c1)[nH]c1c3cc[nH]c3ccc21
- Activity [1]: 99%
- Activity [2]: 82%
- Activity (Lck (Mus musculus)): 81%
- Activity [3]: 92%
- Activity [4]: 67%
- Activity [5]: 73%
- Activity [6]: 99%
- Activity [7]: 94%
- Activity [8]: 105%
- Activity [9]: 96%
- Activity [10]: 89%
- Activity [11]: 95%
- Activity (RSK1 (Rattus norvegicus)): 99%
- Activity [12]: 106%
- Activity [13]: 94%
- Activity [14]: 107%
- Activity [15]: 71%
